From ChEMBL document CHEMBL4665798, “Novel Human Urate Transporter 1 Inhibitors as Hypouricemic Drug Candidates with Favorable Druggability” (J Med Chem, 2020)

Experiments:
[1] = Half-life in male Kunming mouse at 50 mg/kg, po by LC-MS/MS analysis; type: ADME, organism-based; details: in vivo
Method in brief: (§1)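 Male Kunming mice, ten in total, split into five groups; single oral dose in PEG 400/normal saline (70/30, v/v). Blood taken from submandibular or saphenous vein into K2EDTA tubes at 0.25, 0.5, 1, 2, 4, 8, 24, 48, 72 h. Plasma spun at about 4 °C and kept at -70 °C. Acetonitrile precipitation with dexamethasone internal standard, then LC-MS/MS against plasma standard curves.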

[2] = Cmax in male Kunming mouse at 2 mg/kg, po by LC-MS/MS analysis; type: ADME, organism-based; parameters: route oral, dose 2 mg/kg; details: in vivo; method in brief: as §1
[3] = AUC (0 to t) in male Kunming mouse at 2 mg/kg, po by LC-MS/MS analysis; type: ADME, organism-based; parameters: dose 2 mg/kg; details: in vivo; method in brief: as §1
[4] = AUC (0 to infinity) in Sprague-Dawley rat at 20 mg/kg, po by LC-MS analysis; type: ADME, organism-based; parameters: route oral, time infinity, dose 20 mg/kg; details: in vivo
[5] = AUC (0 to t) in Sprague-Dawley rat at 20 mg/kg, po by LC-MS analysis; type: ADME, organism-based; parameters: dose 20 mg/kg; details: in vivo
Rattus norvegicus [6] = species: Rattus norvegicus; assay: Hypouricemic activity in rat model of xanthine/potassium oxonate-induced acute hyperuricemia assessed as decrease in serum uric acid level relative to control; type: functional; parameters: scale not given: the % may be the effect or the level left
Rattus norvegicus [7] = species: Rattus norvegicus; assay: Potency index, ratio of lesinurad to test compound for hypouricemic activity in rat model of xanthine/potassium oxonate-induced acute hyperuricemia assessed as decrease in serum uric acid level; type: functional
[8] = target: T1, Solute carrier family 22 member 12 (Homo sapiens, UniProt Q96S37); assay: Potency index, ratio of lesinurad IC50 to test compound IC50 for inhibition of human URAT1 expressed in HEK293T cells assessed as reduction in [14C]uric acid uptake preincubated for 15 mins followed by [14C]uric acid addition by liquid scintillation counting method; type: cell-based
T1 sequence (Q96S37 whole entry): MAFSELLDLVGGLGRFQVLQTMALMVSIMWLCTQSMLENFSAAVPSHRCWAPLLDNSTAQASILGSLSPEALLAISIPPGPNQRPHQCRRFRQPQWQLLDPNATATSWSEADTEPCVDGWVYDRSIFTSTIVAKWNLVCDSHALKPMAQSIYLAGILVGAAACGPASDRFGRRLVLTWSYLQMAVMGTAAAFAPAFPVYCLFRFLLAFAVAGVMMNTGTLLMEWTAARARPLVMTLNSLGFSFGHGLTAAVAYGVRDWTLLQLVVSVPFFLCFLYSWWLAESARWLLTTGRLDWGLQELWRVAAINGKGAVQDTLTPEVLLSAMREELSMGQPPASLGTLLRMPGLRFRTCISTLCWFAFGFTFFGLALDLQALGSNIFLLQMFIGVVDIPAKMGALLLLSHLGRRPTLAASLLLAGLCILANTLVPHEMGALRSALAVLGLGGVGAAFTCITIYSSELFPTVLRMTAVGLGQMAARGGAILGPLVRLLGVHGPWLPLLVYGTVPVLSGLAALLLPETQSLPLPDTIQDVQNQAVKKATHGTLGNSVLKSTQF

**Q.** With `CC(Sc1nc2ncccc2n1-c1ccc(C2CC2)c2ccccc12)C(=O)O` (racemic) as the compound, how does the half-life [1] read?
**A.** 424 min

**Q.** And the Cmax [2]?
**A.** 2080 ng/mL

**Q.** And the AUC(0-t) [3]?
**A.** 13000 ng·h/mL

**Q.** What about the AUC(0-inf) [4] of the same compound?
**A.** 88800 ng·h/mL

**Q.** What about the AUC(0-t) [5] of the same compound?
**A.** 53200 ng·h/mL

**Q.** What about the Activity (Rattus norvegicus [6]) of the same compound?
**A.** 83.96%

**Q.** What about the Ratio (Rattus norvegicus [7]) of the same compound?
**A.** 1.6

**Q.** What about the “Ratio IC50” value [8] of the same compound?
**A.** > 8
